For one compound, Activity results are on record in ChEMBL document CHEMBL4325889, “Natural products hybrids: 3,5,4'-Trimethoxystilbene-5,6,7-trimethoxyflavone chimeric analogs as potential cytotoxic agents against diverse human cancer cells” (Eur J Med Chem, 2019).

Assay type in all cases: functional
The subject of experiment [1] is HeLa. The experiment is described as follows: Induction of apoptosis in human HeLa cells assessed as live cells at 2.5 uM by Annexin V-FITC/propidium iodide staining based flow cytometry (reference value: 85.2%). In short, it runs like this: (§1)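 HeLa human cervical cancer cells treated with increasing concentrations or for increasing incubation times. Cells stained with annexin V-FITC and propidium iodide and analysed by FACS. Gating: early apoptotic = annexin+/PI−, late apoptotic = annexin+/PI+.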

In experiment [2] the test system is HeLa. The experiment is described as follows: Induction of apoptosis in human HeLa cells assessed as early apoptotic cells at 2.5 uM by Annexin V-FITC/propidium iodide staining based flow cytometry (reference value: 5.7%). In short, it runs like this: as §1
(In general: In flow cytometry, cells or beads pass a laser one at a time.)

The test system of experiment [3] is HeLa. The experiment is described as follows: Induction of apoptosis in human HeLa cells assessed as late apoptotic cells at 2.5 uM by Annexin V-FITC/propidium iodide staining based flow cytometry (reference value: 6.9%). In short, it runs like this: as §1
Experiment [4] relates to HeLa. Briefly: Induction of apoptosis in human HeLa cells assessed as necrotic cells at 2.5 uM by Annexin V-FITC/propidium iodide staining based flow cytometry (reference value: 2.2%). In short, it runs like this: as §1
The test system of experiment [5] is HeLa. The experiment is described as follows: Induction of apoptosis in human HeLa cells assessed as live cells at 5 uM by Annexin V-FITC/propidium iodide staining based flow cytometry (reference value: 85.2%). The procedure, abridged:
as §1

The test system of experiment [6] is HeLa. The experiment is described as follows: Induction of apoptosis in human HeLa cells assessed as early apoptotic cells at 5 uM by Annexin V-FITC/propidium iodide staining based flow cytometry (reference value: 5.7%). In short, it runs like this: as §1
Experiment [7] has as its system HeLa. The experiment is described as follows: Induction of apoptosis in human HeLa cells assessed as late apoptotic cells at 5 uM by Annexin V-FITC/propidium iodide staining based flow cytometry (reference value: 6.9%). The procedure, abridged:
as §1

In experiment [8] the test system is HeLa. Briefly: Induction of apoptosis in human HeLa cells assessed as live cells at 10 uM by Annexin V-FITC/propidium iodide staining based flow cytometry (reference value: 85.2%). In short, it runs like this: as §1
For experiment [9], the system named is HeLa. Briefly: Induction of apoptosis in human HeLa cells assessed as early apoptotic cells at 10 uM by Annexin V-FITC/propidium iodide staining based flow cytometry (reference value: 5.7%). The procedure, abridged: as §1
The subject of experiment [10] is HeLa. The experiment is described as follows: Induction of apoptosis in human HeLa cells assessed as late apoptotic cells at 10 uM by Annexin V-FITC/propidium iodide staining based flow cytometry (reference value: 6.9%). The procedure, abridged: as §1
The subject of experiment [11] is HeLa. Briefly: Induction of apoptosis in human HeLa cells assessed as necrotic cells at 10 uM by Annexin V-FITC/propidium iodide staining based flow cytometry (reference value: 2.2%). In short, it runs like this: as §1
The subject of experiment [12] is HeLa. Briefly: Induction of apoptosis in human HeLa cells assessed as early apoptotic cells after 12 hrs by Annexin V-FITC/propidium iodide staining based flow cytometry (reference value: 2.6%). The procedure, abridged: as §1
Experiment [13] concerns HeLa. The experiment is described as follows: Induction of apoptosis in human HeLa cells assessed as late apoptotic cells after 12 hrs by Annexin V-FITC/propidium iodide staining based flow cytometry (reference value: 3.6%). In short, it runs like this: as §1
Experiment [14] relates to HeLa. The experiment is described as follows: Induction of apoptosis in human HeLa cells assessed as necrotic cells after 12 hrs by Annexin V-FITC/propidium iodide staining based flow cytometry (reference value: 0.9%). In short, it runs like this:
as §1

Experiment [15] relates to HeLa. The experiment is described as follows: Induction of apoptosis in human HeLa cells assessed as early apoptotic cells after 24 hrs by Annexin V-FITC/propidium iodide staining based flow cytometry (reference value: 2.6%). In short, it runs like this: as §1
The subject of experiment [16] is HeLa. The experiment is described as follows: Induction of apoptosis in human HeLa cells assessed as late apoptotic cells after 24 hrs by Annexin V-FITC/propidium iodide staining based flow cytometry (reference value: 3.6%). The procedure, abridged:
as §1

Experiment [17] deals with HeLa. The experiment is described as follows: Induction of apoptosis in human HeLa cells assessed as necrotic cells after 24 hrs by Annexin V-FITC/propidium iodide staining based flow cytometry (reference value: 0.9%). The procedure, abridged:
as §1

Experiment [18] has as its system HeLa. Briefly: Induction of apoptosis in human HeLa cells assessed as live cells after 48 hrs by Annexin V-FITC/propidium iodide staining based flow cytometry (reference value: 92.9%). In short, it runs like this:
as §1

For experiment [19], the system named is HeLa. Briefly: Induction of apoptosis in human HeLa cells assessed as necrotic cells after 48 hrs by Annexin V-FITC/propidium iodide staining based flow cytometry (reference value: 0.9%). The procedure, abridged:
as §1

SMILES strings stand for the structures.

With `COc1cc(NC(=O)c2cccc(-c3cc(=O)c4c(OC)c(OC)c(OC)cc4o3)c2)cc(OC)c1OC`, the Activity in [1] was determined as 79%; in experiment [2], 11.8%; in experiment [3], 6.8%; in [4] it was 2.4%; in experiment [5], 59.4%; in experiment [6] it was 21.1%. Also, the Activity was 13.8% in experiment [7]; 43.7% in experiment [8]; 22.6% in experiment [9]; 21.2% in experiment [10]; 12.6% in experiment [11]; 4.2% in experiment [12]. Further, the Activity in [13] came out at 5.5%; in [14], 1%; in experiment [15], 13.4%; in experiment [16], 4.4%; in experiment [17], 1.8%; in experiment [18], 33.2%. The Activity in experiment [19] came to 3.7%.
